Active and inactive are the calls of the source.
Tests used:
[1] = tested on: D425 Med; assay: Antiproliferative activity in human D425 Med cells assessed as inhibition of cell growth at 300 nM by flow cytometry analysis; type: functional, cell-based
Summary of the method: (§1)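 ViaCount flow cytometric cell count. Cells seeded in medium, DMSO or drug added 24 h later, cultured a further 48 h. Cells then pelleted, washed, stained with Viacount reagent and counted on a Guava cytometer. Vehicle control DMSO.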

[2] = tested on: D283 Med; assay: Antiproliferative activity in human D283 Med cells assessed as inhibition of cell growth at 300 nM by flow cytometry analysis; type: functional, cell-based; summary of the method: as §1
[3] = tested on: D283 Med; assay: Inhibition of colony formation in human D283 Med cells at 100 to 300 nM incubated for 8 to 11 days by NBT staining based methyl cellulose colony growth assay; type: functional, cell-based; conditions: dose 100-300 nM, time 8-11 day
Summary of the method: (§2)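 500 cells/well suspended in DMEM with methyl cellulose (1.3% final) containing 150 or 300 nM drug or DMSO, plated in triplicate. Colonies formed over 8–11 days, then stained with NBT (1 mg/ml) for 24 h at 37 °C. Colonies of ≥50 cells counted.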

[4] = tested on: D458 Med; assay: Inhibition of colony formation in human D458 Med cells at 100 to 300 nM incubated for 8 to 11 days by NBT staining based methyl cellulose colony growth assay; type: functional, cell-based; conditions: dose 100-300 nM, time 8-11 day; summary of the method: as §2
[5] = tested on: D425 Med; assay: Induction of cell cycle arrest in human D425 Med cells assessed as S phase cells at 300 nM incubated for 48 hrs by flow cytometry analysis (reference value: 28.96 +/- 0.89%); type: functional
[6] = tested on: D425 Med; assay: Induction of cell cycle arrest in human D425 Med cells assessed as accumulation of cells at G1 phase at 300 nM incubated for 48 hrs by flow cytometry analysis (reference value: 33.715 +/- 0.495%); type: functional
[7] = tested on: D283 Med; assay: Induction of cell cycle arrest in human D283 Med cells assessed as G2/M phase cells at 300 nM incubated for 48 hrs by flow cytometry analysis (reference value: 55.70 +/- 1.50 %); type: functional
[8] = tested on: D425 Med; assay: Induction of cell cycle arrest in human D425 Med cells assessed as G2/M phase cells at 300 nM incubated for 48 hrs by flow cytometry analysis (reference value: 37 +/- 0.47%); type: functional
[9] = tested on: D458 Med; assay: Induction of cell cycle arrest in human D458 Med cells assessed as G2/M phase cells at 300 nM incubated for 48 hrs by flow cytometry analysis (reference value: 18.72 +/- 2.62%); type: functional
[10] = tested on: Daoy; assay: Suppression of human Daoy cells self-renewal cultured in serum free condition assessed as reduction in formation of new neurosphere at 300 nM; type: functional, cell-based
Summary of the method: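 Cells grown as neurospheres in serum-free medium for 48 h, dissociated, and seeded in a limiting dilution from 1000 to 1 cell/well, with 300 nM drug or DMSO. After 7 days in serum-free culture, neurospheres per well counted and plotted against cells seeded.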

[11] = tested on: Daoy; assay: Induction of senescence in human Daoy cells assessed as increase in p21 mRNA expression at 300 nM by RT-qPCR analysis; type: functional, cell-based
Summary of the method: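 Cells treated with 300 nM drug or DMSO. p16, p21 and p27 mRNA measured by TaqMan qPCR with ΔΔCt quantitation, in triplicate.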

[12] = tested on: Daoy; assay: Induction of senescence in human Daoy cells assessed as increase in p27 protein expression at 300 nM by immunoblot analysis; type: functional, cell-based
Summary of the method: (§3)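 Protein lysates prepared in RIPA buffer with protease inhibitors. Standard western blot with HRP-conjugated secondary antibodies and chemiluminescent detection.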

[13] = tested on: Daoy; assay: Induction of senescence in human Daoy cells assessed as decrease in phosphorylated RB protein expression at 300 nM by immunoblot analysis; type: functional, cell-based; summary of the method: as §3
[14] = tested on: Daoy; assay: Inhibition of E2F1 activity in human Daoy cells at 100 to 300 nM by luciferase based reporter assay; type: functional, cell-based; conditions: dose 100-300 nM
Summary of the method: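 Cignal pathway reporter system using an E2F1-responsive luciferase reporter. Cells seeded in 24-well plates and transfected with Surefect. DMSO or drug added 8 h later, then incubated a further 24 h before luciferase readout.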

[15] = tested on: Medulloblastoma cell; assay: Cytotoxicity against patient-derived Medulloblastoma cells assessed as reduction in cell viability at 300 nM by LDH assay; type: functional, cell-based; conditions: Homo sapiens
Summary of the method: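 Primary tumor slices cultured as described and treated daily from day 5 with DMSO, 300 nM drug, or mitomycin C (50 ug/mL). Spent medium was collected at each change and stored at -80 °C. LDH activity was measured by kit and normalized to the mitomycin C treatment.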

[16] = tested on: Daoy; assay: Downregulation of CDC25B gene expression in human Daoy cells at 300 nM by GSEA method; type: functional, cell-based
Summary of the method: (§4)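 Daoy cells treated with DMSO or 300 nM drug. RNA extracted and hybridized to Affymetrix HG-ST2.0 arrays. Analysis in R/Bioconductor with gene set enrichment analysis. Regulated transcripts defined as p < 0.05, FDR < 0.05, fold change < 0.67 (down) or > 1.5 (up).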

[17] = tested on: Daoy; assay: Downregulation of BARD1 gene expression in human Daoy cells at 300 nM by GSEA method; type: functional, cell-based; summary of the method: as §4
[18] = target: Bromodomain-containing protein 4 (Homo sapiens) (UniProt O60885); conditions: Daoy, dose 300.0 nM
[19] = target: Bromodomain-containing protein 4 (Homo sapiens) (UniProt O60885); conditions: D283 Med, dose 300.0 nM
[20] = target: Bromodomain-containing protein 4 (Homo sapiens) (UniProt O60885); conditions: D425 Med, dose 300.0 nM
[21] = target: Bromodomain-containing protein 4 (Homo sapiens) (UniProt O60885); conditions: Daoy, dose 300.0 nM; remark: listed apart in the source
[22] = target: Bromodomain-containing protein 4 (Homo sapiens) (UniProt O60885); conditions: D283 Med, dose 300.0 nM; remark: listed apart in the source
[23] = target: Bromodomain-containing protein 4 (Homo sapiens) (UniProt O60885); conditions: D458 Med, dose 300.0 nM
[24] = target: Bromodomain-containing protein 4 (Homo sapiens) (UniProt O60885); conditions: Daoy, dose 100.0 nM, time 24-72 hrs, TDE = time-dependent effect
[25] = target: Bromodomain-containing protein 4 (Homo sapiens) (UniProt O60885); conditions: Daoy, dose 300.0 nM; remark: listed apart in the source
[26] = target: Bromodomain-containing protein 4 (Homo sapiens) (UniProt O60885); conditions: Daoy, dose 300.0 nM; remark: listed apart in the source
[27] = target: Bromodomain-containing protein 4 (Homo sapiens) (UniProt O60885); conditions: D425 Med, dose 300.0 nM; remark: listed apart in the source
[28] = target: Bromodomain-containing protein 4 (Homo sapiens) (UniProt O60885); conditions: D425 Med, dose 300.0 nM; remark: listed apart in the source
[29] = target: Bromodomain-containing protein 4 (Homo sapiens) (UniProt O60885); conditions: D458 Med, dose 300.0 nM; remark: listed apart in the source
[30] = target: Bromodomain-containing protein 4 (Homo sapiens) (UniProt O60885); conditions: D458 Med, dose 300.0 nM; remark: listed apart in the source
[31] = target: Bromodomain-containing protein 4 (Homo sapiens) (UniProt O60885); conditions: D458 Med, dose 300.0 nM; remark: listed apart in the source

Cc1sc2c(c1C)C(c1ccc(Cl)cc1)=N[C@@H](CC(=O)OC(C)(C)C)c1nnc(C)n1-2
39.393%: Activity [6]
31%: Activity [8]
inactive: Activity [15]
23.266%: Activity [9]
53.216%: Activity [7]
28.636%: Activity [5]
active: Activity [1] | Activity [2] | inhibition [3] | inhibition [4] | Activity [10] | Activity [11] | Activity [12] | Activity [13] | inhibition [14] | Activity [16] | Activity [17] | inhibition [18] | inhibition [19] | inhibition [20] | inhibition [21] | inhibition [22] | inhibition [23] | inhibition [24] Tde | inhibition [25] | inhibition [26] | inhibition [27] | inhibition [28] | inhibition [29] | inhibition [30] | inhibition [31]

Reference: ChEMBL document CHEMBL5653617, “Inhibition of BRD4 attenuates tumor cell self-renewal and suppresses stem cell signaling in MYC driven medulloblastoma” (Oncotarget, 2014)
